Bioassay records (PubChem)
In the library only some 1.9% were active in any assay of this set; here they are far more common.
TDP2 inh: blocks human TDP2 phosphodiesterase activity; recombinant TDP2, T5PNP hydrolysis, p-nitrophenol absorbance 415 nm; 370,000 tested, 0.34% active; O95551; inhibition, % at 12.8 µM; AID 720702;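 active means inhibition above the mean of all tested compounds plus 3 SD, set per campaign, cut at about 25% in these data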;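 further: 0% = DMSO with enzyme and 100% = buffer with substrate but no TDP2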
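System: recombinant human TDP2 / Amount: 120 nM TDP2 per well / Also added: 5 mM T5PNP chromogenic substrate / Doses: 12.8 µM single point, 1% DMSO / Incubation: 2 h at 37 °C / Detection: p-Nitrophenol epi absorbance / Evaluation: % inhibition relative to enzyme-containing and enzyme-free wells / Repeats: singlicate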
UHRF1 binding: UHRF1 methyl-DNA binding inhibition. inhibition, % at 4.4 µM. UHRF1 binding to methylated oligo, TR-FRET. 370,000 tested, 0.75% active; in the data active means inhibition above about 21%;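 further: UHRF1 SRA domain binding a hemimethylated CpG hairpin DNA probe; 0% = median of test compound wells and 100% = reference inhibitor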
MBD2 DNA inh: inhibitors of human MBD2 binding to methylated oligonucleotide. TR-FRET. inhibition, % at 4.4 µM. 370,000 tested, 0.31% active. Q9UBB5; in the data active means inhibition above about 13%
Target sequence (Q9UBB5 whole entry, looked up): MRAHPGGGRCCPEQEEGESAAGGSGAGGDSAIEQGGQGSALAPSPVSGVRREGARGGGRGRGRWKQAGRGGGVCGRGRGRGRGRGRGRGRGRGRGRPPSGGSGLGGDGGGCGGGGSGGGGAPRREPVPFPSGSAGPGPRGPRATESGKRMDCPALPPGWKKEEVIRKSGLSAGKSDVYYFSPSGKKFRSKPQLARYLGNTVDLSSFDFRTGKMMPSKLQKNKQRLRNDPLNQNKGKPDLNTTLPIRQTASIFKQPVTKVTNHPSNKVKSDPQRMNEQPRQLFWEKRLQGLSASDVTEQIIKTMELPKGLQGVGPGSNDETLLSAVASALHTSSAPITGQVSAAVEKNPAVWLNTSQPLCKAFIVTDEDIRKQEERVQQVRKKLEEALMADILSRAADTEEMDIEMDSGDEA
DDE Tn7 FP inh: disrupts Tn7 cyclic peptide binding to fibrin D-Dimer-E complex | P02675 | FP displacement of FITC-Tn7 peptide from fibrin DD(E); 0% = median of compound wells per plate | inhibition, % at 8.3 µM | 370,000 tested, 0.13% active | AID 720508;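 active means inhibition above the mean of compounds falling within the control limits plus 3 SD of them, cut at about 14% in these data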;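 further: 0% = plate median of compound wells and 100% = 10 µM Aha-Tn7 peptide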
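Test system: human clot-derived fibrin DD(E) complex / Quantity: 2 µM final DD(E) protein / Incubation: 10 min plus 3 h, room temperature / Measured by: fluorescence polarization / Benchmarks: high control of 10 µM Aha-Tn7 peptide / Replicates: singlicate testing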
Tn6 DDE FP: DD(E)-Tn6 binding inhibition, primary FP screen; P02675; Fibrin DD(E) TRITC-Tn6 fluorescence polarization displacement; inhibition, % at 8.3 µM; 370,000 tested, 0.21% active;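 active means inhibition above a per-campaign cutoff: mean of compounds within control limits plus 3 SD, cut at about 15% in these data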;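 further: 0% = median of all compound wells on the plate and 100% = blocking peptide control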
LEDGF integ inh: blocks HIV-1 LEDGF/p75-dependent DNA integration. TR-FRET IN-LEDGF/p75 DNA integration, Eu/Cy5. inhibition, % at 3.7 µM. 370,000 tested, 0.64% active;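 active means inhibition above the screen-wide mean plus 3 SD, cut at about 13% in these data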;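 further: signal is the Cy5 over europium emission ratio at 671 and 618 nm; 0% = plate median of compound wells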
TDP2 inh conf: human TDP2 inhibition, confirmation. shares compounds with TDP2 inh. recombinant human TDP2, absorbance read-out. AID 743263. 1,100 tested, 22% active. inhibition, % at 12.8 µM; in the data active means inhibition above about 25%;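 further: 0% = vehicle with enzyme and 100% = no enzyme buffer only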
IN multimer up: activates HIV-1 integrase multimerization in LEDGF counter-screen; AID 1053131; TR-FRET HIV-1 integrase multimerization, biochemical; 2,000 tested, 17% active; shares compounds with LEDGF integ inh; activation, % at 7.7 µM; in the data active means activation above about 8.9%
TR-FRET interf: counter-screen for LEDGF/p75 integration inhibitors: TR-FRET optical interference. shares compounds with LEDGF integ inh. TR-FRET optical interference counterscreen, HIV-1 IN multimerization. inhibition, % at 7.7 µM. 2,000 tested, under 10 active. AID 1053135;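 active means inhibition above the mean over all tested compounds plus 3 SD, which no compound reached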;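 further: 0% = integrase with antibodies and DMSO and 100% = antibodies without integrase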
LEDGF integ conf: LEDGF/p75-dependent HIV-1 integration inhibition, confirmation; shares compounds with LEDGF integ inh; TR-FRET LEDGF/p75-dependent HIV-1 integration, biochemical; inhibition, % at 3.7 µM; 2,000 tested, 36% active; AID 1053136; in the data active means inhibition above about 14%
* marks the source's active call; other numbers are inactive results; . = no result given; ! = not confirmed by another sample.

SMILES | TDP2 inh | UHRF1 binding | MBD2 DNA inh | DDE Tn7 FP inh | Tn6 DDE FP | LEDGF integ inh | TDP2 inh conf | IN multimer up | TR-FRET interf | LEDGF integ conf
CCCCNc1cccc2c1S(=O)(=O)N[C@H](Cc1ccccc1)CO2 | -10 | 2 | -2 | -4 | 0 | 4 | . | . | . | .
COC1=CC(=O)c2c(ccc3ncnc(N)c23)C1=O | 85* | 6 | -6 | -6 | 4 | 53* | 82* | 7 | -26 | 73*
CN1C(=O)NC(c2ccccc2[N+](=O)[O-])C2=C1CC(C)(C)CC2=O (centres undefined) | 31* | -6 | -4 | 0 | -5 | 4 | 13 | . | . | .
Oc1ccc(Br)cc1-c1cc(-c2ccccc2Cl)[nH]n1 | -17 | 6 | 7 | -3 | -4 | 25* | . | 1 | -6 | -4
C=C(C)CSc1nnc(-c2cc(-c3ccc(OC)cc3)n[nH]2)n1N | 15 | 1 | -1 | 2 | -8 | 2 | . | . | . | .
Cc1[nH][nH]c(=O)c1C(c1ccc(-c2ccc(C(=O)O)cc2)o1)c1c(C)[nH][nH]c1=O | 60* | 11 | 0 | 5 | 5 | 5 | 32* | . | . | .
O=C(CCSCc1cccc(Cl)c1)NCCC1=CCCCC1 | 3 | -1 | -6 | 2 | -12 | 0 | . | . | . | .
O=C(CC1C(=O)NCCN1Cc1c(F)cccc1Cl)NCCC1=CCCCC1 (centres undefined) | -14 | -1 | -6 | 7 | 7 | 4 | . | . | . | .
CNC(=O)C(=O)Nc1c(O)c2ccccc2[nH]c1=O | 27* | 0 | -3 | -8 | 1 | -2 | -3 | . | . | .
Cc1ccc(-c2csc(NC(=O)c3cccc(C)c3)c2C(=O)O)cc1 | -7 | 8 | -1 | -3 | -8 | -1 | . | . | . | .
CC(=O)NC1C(=O)N(CCN2CCOCC2)c2ccc(Br)cc21 (centres undefined) | 44* | -3 | -3 | -2 | 0 | 16* | 36* | 0 | -2 | 37*
CN(C)S(=O)(=O)N1CCC(CO)(Cc2cccc(C(F)(F)F)c2)CC1 | -18 | -2 | -3 | -11 | 4 | 32* | . | 1 | -3 | -6
Cc1cc(C=O)c(C)n1-c1ccc(Cl)c(C(=O)O)c1 | -11 | 47* | 3 | -9 | 1 | 21* | . | 0 | -1 | 21*
C[n+]1cccc2c(Br)ccc([O-])c21 | 71* | 6 | -8 | -4 | -3 | 45* | 37* | 4 | -13 | 61*
Cc1[nH]n(-c2ccccc2)c(=O)c1/C=N/NC(=O)COc1ccccc1[N+](=O)[O-] | -1 | -10 | -2 | 3 | -4 | 1 | . | . | . | .
CCOC(=O)c1c(N)n(CCOC(=O)c2cccs2)c2nc3ccccc3nc12 | 75* | 12 | 6 | -3 | 11 | 33* | -6 | 1 | -3 | -3
COc1ccc2c3c(cccc13)C(=O)N(O)C2=O | 2 | -16 | -10 | 1 | 1 | 1 | . | . | . | .
CCOc1ccc(-c2nn[nH]n2)cc1 | 3 | 3 | 2 | 2 | 5 | 3 | . | . | . | .
O=c1cc(-c2ccccc2)[nH]n1-c1ccccc1 | 76* | 16 | 7 | 3 | 5 | 37* | -3 | 1 | -5 | -1
Cc1ccc(C2c3c(n[nH]c3C(C)C)C(=O)N2c2ccccc2)cc1 (centres undefined) | -6 | 3 | 2 | 5 | -7 | -3 | . | . | . | .
O=C1c2cccc(Cl)c2C(=O)c2c1cccc2N1CCCC1 | 26* | 14 | -3 | 0 | -4 | 32* | 5 | 1 | -6 | -9
COc1cc(N)c2ncccc2c1OC | 46* | 0 | -9 | -2 | 4 | 27* | 10 | 3 | -17 | -3
COCCN=C1Sc2ccccc2[C@@H]2C[C@H]3[C@H](CON3C)CN12 | -4 | -2 | -3 | 5 | 4 | 1 | . | . | . | .
Cc1nnc(N/N=C/c2c(Cl)cccc2Cl)n1N | 52* | 6 | -2 | 7 | 6 | 35* | -5 | 0 | 2 | -10
CCNC(=O)N1CCN(c2ccc(N3CCN(C(=O)NCC)[C@@H](C)C3)c(C)c2)[C@@H](C)C1 | 9 | -3 | 2 | 2 | 10 | 2 | . | . | . | .
SMILES | TDP2 inh | UHRF1 binding | MBD2 DNA inh | DDE Tn7 FP inh | Tn6 DDE FP | LEDGF integ inh | TDP2 inh conf | IN multimer up | TR-FRET interf | LEDGF integ conf
O=C(Nc1cccc(Cl)c1)OCCN1CCCC12CCC(c1ccccc1)CC2 (centres undefined) | 2 | -1 | -4 | -3 | 1 | -1 | . | . | . | .
O=C(c1ccccc1)c1ccc2c(c1)OCCCO2 | -10 | 0 | -5 | 3 | 1 | 3 | . | . | . | .
Oc1c(Br)cc(Br)cc1CNc1cccc2cccnc12 | 36* | -2 | -16 | 1 | -4 | 40* | 27* | 0 | -1 | 21*
CC(=O)Nc1ccc(NC(=O)CSc2nnc(-c3n[nH]c4c3CCC4)n2N)cc1 | -3 | -4 | 3 | 4 | -6 | 0 | . | . | . | .
CC(C)(C)c1cc(=O)n(-c2ccccc2)[nH]1 | 85* | 15 | 9 | -2 | 9 | 22* | 89* | -2 | 7 | 11
CN(C(=O)COC(=O)/C=C/c1cccc([N+](=O)[O-])c1)C1CCS(=O)(=O)C1 (centres undefined) | 9 | -1 | -7 | 2 | 5 | 1 | . | . | . | .
CC(=O)N/N=C/c1c(C)[nH]n(-c2ccccc2)c1=O | 28* | -8 | -5 | 7 | 14 | -2 | -3 | . | . | .
CCC(C)N1CCN(S(=O)(=O)c2ccc3ccccc3c2)CC1 (centres undefined) | 32* | 4 | 3 | -7 | 1 | 1 | 6 | . | . | .
COc1ccc(C2=NN(c3ccccc3)C(=O)/C2=C\c2ccc(O)c(OC)c2)cc1 | 46* | 14 | 6 | -8 | -6 | 17* | 2 | 1 | -5 | -2
CCOC(=O)C(Cc1ccc(NC(=O)/C(=C\c2ccccc2)NC(=O)c2ccccc2)cc1)N1C(=O)c2ccccc2C1=O (centres undefined) | -2 | 3 | -3 | -3 | -1 | 3 | . | . | . | .
CCc1nnc(N/N=C/c2cc(C)c(C)cc2C)n1N | 65* | 4 | 5 | 1 | 4 | 58* | 8 | -2 | 11 | -4
O=C(CSc1nnc(-c2ccco2)n1-c1ccc(Cl)cc1)Nc1cccc2ccccc12 | -2 | 1 | -1 | -1 | -4 | -2 | . | . | . | .
Nn1cnnc1N/N=C/c1cc(Br)cc(Br)c1O | 54* | 4 | 4 | -2 | 2 | 44* | -5 | 1 | -2 | -16
COc1ccc(N2CCN(C(=O)c3ccc4c(c3)[nH]c(=S)n3c5ccccc5nc43)CC2)cc1 | -19 | 43* | 8 | 3 | 9 | 15* | . | 5 | -24 | -8
